# Measurements reported in ChEMBL document CHEMBL1153931.
# Target: T1, NH(3)-dependent NAD(+) synthetase (Bacillus anthracis, UniProt Q81RP3)
# T1 sequence (Q81RP3 whole entry): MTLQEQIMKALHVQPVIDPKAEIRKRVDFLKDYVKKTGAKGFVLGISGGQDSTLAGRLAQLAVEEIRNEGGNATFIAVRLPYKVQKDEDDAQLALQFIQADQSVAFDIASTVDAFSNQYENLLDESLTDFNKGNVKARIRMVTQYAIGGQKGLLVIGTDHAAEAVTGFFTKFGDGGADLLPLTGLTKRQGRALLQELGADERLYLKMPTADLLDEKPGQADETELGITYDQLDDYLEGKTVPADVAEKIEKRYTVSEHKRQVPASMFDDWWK
# Experiment: Inhibition of Bacillus anthracis NAD synthetase
# Method in brief: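 Purified B. anthracis NADs (6 μg/ml) in 60 mM HEPPS pH 8.5 with 0.5 mM NH4Cl, 20 mM KCl, 10 mM MgCl2, 0.1 mM NaAD, 2.5% DMSO and 0.3% BOG. Started with 0.2 mM ATP, quenched with guanidine-HCl after 10 min. Compounds tested 600 to 0.6 μM in doubling dilutions. NAD measured by reverse-phase HPLC peak height. IC50 is the average of duplicate runs.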
row,Structure (SMILES),IC50
1,NC(=O)c1c(NC(=S)NC(=O)c2cccc([N+](=O)[O-])c2)sc2c1CCCC2,186 µM
2,O=C(Cn1nnc(N2CCOCC2)n1)N/N=C/c1ccc(-c2cccc([N+](=O)[O-])c2)o1,109 µM
3,COc1ccc(Br)c(-c2nnc(-c3ccccc3NC(=O)NC(=O)c3ccccc3Cl)o2)c1,220 µM
4,N#C/C(=C\c1ccccc1[N+](=O)[O-])C(=O)c1ccccc1,51 µM

# Tested on: Bacillus anthracis
# Experiment: Antibacterial activity against Bacillus anthracis Sterne
# Type: functional
row,Structure (SMILES),MIC
1,Cc1c(NC(=O)c2ccc(N3CCCC3)c([N+](=O)[O-])c2)cccc1-c1nc2ccccc2[nH]1,> 240 µM
2,COc1ccc(NC(=O)Nc2ccc(Oc3ncnc4cc(Cl)ccc34)nc2)cc1OC1CCCC1,> 240 µM
3,O=C(CCC(=O)Nc1ccc(Nc2ccccc2)cc1)Nc1ccc(Nc2ccccc2)cc1,> 222 µM
4,NC(=O)c1c(NC(=S)NC(=O)c2cccc([N+](=O)[O-])c2)sc2c1CCCC2,> 240 µM
5,COc1ccc(Oc2ccc([N+](=O)[O-])cc2C(=O)Nc2ccc(S(N)(=O)=O)cc2)cc1,> 240 µM
6,O=C(Nc1ccc(S(=O)(=O)Nc2ncccn2)cc1)Nc1ccc(Cl)c(Cl)c1,15 µM
7,NC(=O)c1ccc(/N=C/c2cc([N+](=O)[O-])ccc2Cl)cc1,> 329 µM
8,O=C(Cn1nnc(N2CCOCC2)n1)N/N=C/c1ccc(-c2cccc([N+](=O)[O-])c2)o1,> 240 µM
9,Cc1ccc(-c2nc3cc(Cl)ccc3o2)cc1CC(=O)c1cc([N+](=O)[O-])c(C)c([N+](=O)[O-])c1,> 240 µM
10,COc1ccc(Br)c(-c2nnc(-c3ccccc3NC(=O)NC(=O)c3ccccc3Cl)o2)c1,> 240 µM
11,O=C(Nc1ccc(/N=N/c2ccccc2)cc1)c1ccc([N+](=O)[O-])cc1,> 240 µM
12,O=C(Nc1ccc(Cc2ccc(NC(=O)c3ccc4c(c3)OCO4)cc2)cc1)c1ccc2c(c1)OCO2,> 240 µM
13,O=C1C=C(Nc2ccccc2C(=O)O)C(=O)C=C1Nc1ccccc1C(=O)O,> 264 µM
14,O=C(Nc1cccc(/N=C/c2cc([N+](=O)[O-])ccc2O)c1)c1cccc(Br)c1,> 227 µM
15,N#C/C(=C\c1ccccc1[N+](=O)[O-])C(=O)c1ccccc1,120 µM
16,O=C(Nc1ccc([N+](=O)[O-])cc1)c1ccc(-c2nnc(-c3ccccc3)o2)cc1,> 259 µM
17,CCc1ccc(S(=O)(=O)Nc2c([N+](=O)[O-])ccc3ccccc23)cc1,3.8 µM
18,NC(=O)c1ccc(NC(=O)c2ccc(Oc3ccc([N+](=O)[O-])cc3Cl)cc2)cc1,> 240 µM
19,Cc1cc(C)c2oc(-c3cccc(NC(=O)/C=C/c4cccc([N+](=O)[O-])c4)c3)nc2c1,> 240 µM
20,Cc1cc(-c2nnc(CSc3nnc(NC(=O)c4ccc(F)c(Cl)c4)s3)o2)ccc1[N+](=O)[O-],> 240 µM
21,O=C(Nc1ccc2oc(-c3cc(Br)ccc3Cl)nc2c1)c1cccc([N+](=O)[O-])c1,> 240 µM
22,COc1ccc(NC(=O)Nc2cccc(NC(=O)Nc3ccc(OC)cc3)c2F)cc1,> 240 µM

row,Structure (SMILES),MIC
1,O=C(Cn1cc(/C=C/c2[nH]c(=O)[nH]c(=O)c2[N+](=O)[O-])c2ccccc21)Nc1ccc(F)cc1,> 223 µM
2,Nc1c(C(=O)c2ccc([N+](=O)[O-])cc2)sc(Nc2ccccc2)c1-c1nc2ccccc2[nH]1,> 240 µM
3,Cc1onc(-c2ccccc2)c1NC(=O)Nc1ccc(Oc2ncnc3cc(Cl)ccc23)nc1,> 240 µM
4,O=C(COC(=O)c1ccc(NC(=O)c2ccc([N+](=O)[O-])cc2)cc1)c1ccc(F)cc1,> 237 µM
5,O=[N+]([O-])c1ccc(-c2cnc(N/N=C/c3cccc([N+](=O)[O-])c3)nc2)cc1,> 274 µM
6,Cc1ccc(C(=O)Nc2cccc(-c3nc4ccccc4[nH]3)c2)cc1,> 240 µM
7,O=C(CSc1nc(Nc2ccccc2)nc(N2CCOCC2)n1)Nc1ccc([N+](=O)[O-])cc1O,15 µM
8,COc1ccccc1NC(=O)NC(=O)c1ccc(-c2csnn2)cc1,> 240 µM
9,O=C(Nc1cccc(Oc2ccc3c(c2)C(=O)N(c2ccccc2)C3=O)c1)c1cccc([N+](=O)[O-])c1,> 240 µM
10,O=C(Nc1cccc(C(=O)Nc2cccc3ccccc23)c1)c1cccc([N+](=O)[O-])c1,> 240 µM
11,Nc1ncnc(Nc2ccc(Cl)cc2C(=O)c2ccccc2Cl)c1[N+](=O)[O-],> 247 µM
12,COc1ccc(CCNC(=O)NCc2cccc(CNC(=O)NCCc3ccc(OC)cc3)c2)cc1,> 204 µM
13,CCOC(=O)C1=C(Nc2cccc3ccccc23)S/C(=C\c2ccc([N+](=O)[O-])cc2)C1=O,> 224 µM
14,O=[N+]([O-])c1ccc(O)c(/C=N/c2cccc(O)c2)c1,> 387 µM
15,O=C(NC(=S)Nc1cc(-c2nc3ccccc3[nH]2)ccc1Cl)c1ccccc1[N+](=O)[O-],> 240 µM
16,O=C(Nc1ccccc1)Nc1ccc(NC(=O)c2ccc(NC(=O)Nc3ccccc3)cc2)cc1,> 240 µM
17,COc1ccccc1NC(=O)COc1ccc(/C=C(/C#N)c2nc3ccccc3[nH]2)cc1,> 240 µM
18,O=C(Nc1cccc(/N=C/c2cc([N+](=O)[O-])ccc2O)c1)c1ccc(Cl)cc1Cl,> 232 µM
19,O=C(Nc1ccc([N+](=O)[O-])cc1)Nc1ccc(S(=O)(=O)Nc2ccc(Cl)c(Cl)c2)cc1,1.9 µM
20,COc1cccc(NC(=O)Nc2nnc(COc3ccc([N+](=O)[O-])cc3)s2)c1,> 240 µM
21,N/C(=N\OC(=O)c1ccc(Cl)c(Cl)c1)c1cccc(CSc2ccccn2)c1,> 240 µM
